≈ marks a conversion by molar mass, not a printed value.
Legend:
Assay type in all cases: functional
[1] = test system: Bacillus cereus; test: Antibacterial activity against Bacillus cereus CIP 6624 after 18 hrs by agar dilution method; conditions: CIP 6624, 18 h
Outline: (§1)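 Agar-dilution MIC against Gram-positive strains. Compounds in DMSO, geometric dilutions giving final 100−0.75 mg/L in Mueller Hinton agar. Strains grown 18 h at 37 °C in trypticase soy broth, diluted in sterile water, spotted by Steers inoculator (about 1000 UFC/spot). Plates incubated 18 h at 37 °C; DMSO blank; ofloxacin positive control. MIC = lowest concentration with no visible growth.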

[2] = test system: Bacillus cereus; test: Antibacterial activity against Bacillus cereus N190 after 18 hrs by agar dilution method; conditions: N190, 18 h; outline: as §1
[3] = test system: Bacillus cereus; test: Antibacterial activity against Bacillus cereus N258 after 18 hrs by agar dilution method; conditions: N258, 18 h; outline: as §1
[4] = test system: Bacillus cereus; test: Antibacterial activity against Bacillus cereus N349 after 18 hrs by agar dilution method; conditions: N349, 18 h; outline: as §1
[5] = test system: Bacillus spizizenii; test: Antibacterial activity against Bacillus subtilis ATCC 6633 after 18 hrs by agar dilution method; conditions: ATCC 6633, 18 h; outline: as §1
[6] = test system: Corynebacterium striatum; test: Antibacterial activity against Corynebacterium striatum N840 after 18 hrs by agar dilution method; conditions: N840, 18 h; outline: as §1
[7] = test system: Enterococcus avium; test: Antibacterial activity against Enterococcus avium CIP 104053 after 18 hrs by agar dilution method; conditions: CIP 104053, 18 h; outline: as §1
[8] = test system: Enterococcus casseliflavus; test: Antibacterial activity against Enterococcus casseliflavus N487 after 18 hrs by agar dilution method; conditions: N487, 18 h; outline: as §1
[9] = test system: Enterococcus casseliflavus; test: Antibacterial activity against Enterococcus casseliflavus CIP 103018 after 18 hrs by agar dilution method; conditions: CIP 103018, 18 h; outline: as §1
[10] = test system: Enterococcus durans; test: Antibacterial activity against Enterococcus durans CIP 104999 after 18 hrs by agar dilution method; conditions: CIP 104999, 18 h; outline: as §1
[11] = test system: Enterococcus faecalis; test: Antibacterial activity against Enterococcus faecalis CIP 103214 after 18 hrs by agar dilution method; conditions: CIP 103214, 18 h; outline: as §1
[12] = test system: Enterococcus faecalis; test: Antibacterial activity against Enterococcus faecalis CIP 104676 after 18 hrs by agar dilution method; conditions: CIP 104676, 18 h; outline: as §1
[13] = test system: Enterococcus faecalis; test: Antibacterial activity against Enterococcus faecalis N491 after 18 hrs by agar dilution method; conditions: N491, 18 h; outline: as §1
[14] = test system: Enterococcus faecalis; test: Antibacterial activity against Enterococcus faecalis N518 after 18 hrs by agar dilution method; conditions: N518, 18 h; outline: as §1
[15] = test system: Enterococcus faecalis; test: Antibacterial activity against Enterococcus faecalis N520 after 18 hrs by agar dilution method; conditions: N520, 18 h; outline: as §1
[16] = test system: Enterococcus faecium; test: Antibacterial activity against Enterococcus faecium CIP 103014 after 18 hrs by agar dilution method; conditions: CIP 103014, 18 h; outline: as §1
[17] = test system: Enterococcus faecium; test: Antibacterial activity against Enterococcus faecium CIP 107387 after 18 hrs by agar dilution method; conditions: CIP 107387, 18 h; outline: as §1
[18] = test system: Enterococcus faecium; test: Antibacterial activity against Enterococcus faecium N490 after 18 hrs by agar dilution method; conditions: N490, 18 h; outline: as §1
[19] = test system: Enterococcus faecium; test: Antibacterial activity against Enterococcus faecium N507 after 18 hrs by agar dilution method; conditions: N507, 18 h; outline: as §1
[20] = test system: Enterococcus faecium; test: Antibacterial activity against Enterococcus faecium N733 after 18 hrs by agar dilution method; conditions: N733, 18 h; outline: as §1
[21] = test system: Enterococcus faecium; test: Antibacterial activity against Enterococcus faecium N823 after 18 hrs by agar dilution method; conditions: N823, 18 h; outline: as §1
[22] = test system: Enterococcus gallinarum; test: Antibacterial activity against Enterococcus gallinarum CIP 105985 after 18 hrs by agar dilution method; conditions: CIP 105985, 18 h; outline: as §1
[23] = test system: Enterococcus gallinarum; test: Antibacterial activity against Enterococcus gallinarum N489 after 18 hrs by agar dilution method; conditions: N489, 18 h; outline: as §1
[24] = test system: Enterococcus gallinarum; test: Antibacterial activity against Enterococcus gallinarum N492 after 18 hrs by agar dilution method; conditions: N492, 18 h; outline: as §1
[25] = test system: Enterococcus hirae; test: Antibacterial activity against Enterococcus hirae CIP 5855 after 18 hrs by agar dilution method; conditions: CIP 5855, 18 h; outline: as §1
[26] = test system: Listeria innocua; test: Antibacterial activity against Listeria innocua E044 after 18 hrs by agar dilution method; conditions: E044, 18 h; outline: as §1
[27] = test system: Listeria monocytogenes; test: Antibacterial activity against Listeria monocytogenes CIP 103575 after 18 hrs by agar dilution method; conditions: CIP 103575, 18 h; outline: as §1
[28] = test system: Listeria monocytogenes; test: Antibacterial activity against Listeria monocytogenes N783 after 18 hrs by agar dilution method; conditions: N783, 18 h; outline: as §1
[29] = test system: Listeria monocytogenes; test: Antibacterial activity against Listeria monocytogenes N836 after 18 hrs by agar dilution method; conditions: N836, 18 h; outline: as §1
[30] = test system: Listeria monocytogenes; test: Antibacterial activity against Listeria monocytogenes N851 after 18 hrs by agar dilution method; conditions: N851, 18 h; outline: as §1
[31] = test system: Staphylococcus aureus; test: Antibacterial activity against Staphylococcus aureus ATCC 25923 after 18 hrs by agar dilution method; conditions: ATCC 25923, 18 h; outline: as §1
[32] = test system: Staphylococcus aureus; test: Antibacterial activity against Staphylococcus aureus ATCC 9144 oxford after 18 hrs by agar dilution method; outline: as §1
[33] = test system: Staphylococcus aureus; test: Antibacterial activity against Staphylococcus aureus CIP 483 after 18 hrs by agar dilution method; conditions: CIP 483, 18 h; outline: as §1
[34] = test system: Staphylococcus aureus; test: Antibacterial activity against Staphylococcus aureus CIP 53154 after 18 hrs by agar dilution method; conditions: CIP 53154, 18 h; outline: as §1
[35] = test system: Staphylococcus aureus; test: Antibacterial activity against Staphylococcus aureus CIP 53156 after 18 hrs by agar dilution method; conditions: CIP 53156, 18 h; outline: as §1
[36] = test system: Staphylococcus aureus; test: Antibacterial activity against Staphylococcus aureus CIP 5710 after 18 hrs by agar dilution method; conditions: CIP 5710, 18 h; outline: as §1
[37] = test system: Staphylococcus aureus; test: Antibacterial activity against Staphylococcus aureus CIP 7625 after 18 hrs by agar dilution method; conditions: CIP 7625, 18 h; outline: as §1
[38] = test system: Staphylococcus aureus; test: Antibacterial activity against Staphylococcus aureus CRBIP 2121 after 18 hrs by agar dilution method; conditions: CRBIP 2121, 18 h; outline: as §1
[39] = test system: Staphylococcus epidermidis; test: Antibacterial activity against Staphylococcus epidermidis CIP 53124 after 18 hrs by agar dilution method; conditions: CIP 53124, 18 h; outline: as §1
[40] = test system: Staphylococcus haemolyticus; test: Antibacterial activity against Staphylococcus haemolyticus CIP 8156 after 18 hrs by agar dilution method; conditions: CIP 8156, 18 h; outline: as §1
[41] = test system: Staphylococcus intermedius; test: Antibacterial activity against Staphylococcus intermedius N987 after 18 hrs by agar dilution method; conditions: N987, 18 h; outline: as §1
[42] = test system: Staphylococcus lugdunensis; test: Antibacterial activity against Staphylococcus lugdunensis ATCC 43809 after 18 hrs by agar dilution method; conditions: ATCC 43809, 18 h; outline: as §1
[43] = test system: Staphylococcus saprophyticus; test: Antibacterial activity against Staphylococcus saprophyticus CIP 76125 after 18 hrs by agar dilution method; conditions: CIP 76125, 18 h; outline: as §1
[44] = test system: Staphylococcus saprophyticus; test: Antibacterial activity against Staphylococcus saprophyticus E260 after 18 hrs by agar dilution method; conditions: E260, 18 h; outline: as §1
[45] = test system: Mammaliicoccus sciuri; test: Antibacterial activity against Staphylococcus sciuri N993 after 18 hrs by agar dilution method; conditions: N993, 18 h; outline: as §1
[46] = test system: Streptococcus agalactiae; test: Antibacterial activity against Streptococcus agalactiae CIP 103227 after 18 hrs by agar dilution method; conditions: ATCC 13813, 18 h; outline: as §1

SMILES: CC1COc2c(N3CCN(C)CC3)c(F)cc3c(=O)c(C(=O)O)cn1c23 (stereo unspecified) [OFLOXACIN]
- MIC [1]: 0.7 µM (≈ 0.253 µg/mL)
- MIC [2]: 0.7 µM (≈ 0.253 µg/mL)
- MIC [3]: 0.7 µM (≈ 0.253 µg/mL)
- MIC [4]: 1.4 µM (≈ 0.506 µg/mL)
- MIC [5]: ≤ 0.2 µM
- MIC [6]: > 354 µM
- MIC [7]: 6 µM (≈ 2.17 µg/mL)
- MIC [8]: 11 µM (≈ 3.98 µg/mL)
- MIC [9]: 11 µM (≈ 3.98 µg/mL)
- MIC [10]: 1.4 µM (≈ 0.506 µg/mL)
- MIC [11]: 3 µM (≈ 1.08 µg/mL)
- MIC [12]: 3 µM (≈ 1.08 µg/mL)
- MIC [13]: 6 µM (≈ 2.17 µg/mL)
- MIC [14]: 11 µM (≈ 3.98 µg/mL)
- MIC [15]: 354 µM (≈ 128 µg/mL)
- MIC [16]: 22 µM (≈ 7.95 µg/mL)
- MIC [17]: 177 µM (≈ 64 µg/mL)
- MIC [18]: 6 µM (≈ 2.17 µg/mL)
- MIC [19]: 354 µM (≈ 128 µg/mL)
- MIC [20]: > 354 µM
- MIC [21]: 354 µM (≈ 128 µg/mL)
- MIC [22]: 11 µM (≈ 3.98 µg/mL)
- MIC [23]: 6 µM (≈ 2.17 µg/mL)
- MIC [24]: 11 µM (≈ 3.98 µg/mL)
- MIC [25]: 3 µM (≈ 1.08 µg/mL)
- MIC [26]: 11 µM (≈ 3.98 µg/mL)
- MIC [27]: 6 µM (≈ 2.17 µg/mL)
- MIC [28]: 6 µM (≈ 2.17 µg/mL)
- MIC [29]: 6 µM (≈ 2.17 µg/mL)
- MIC [30]: 6 µM (≈ 2.17 µg/mL)
- MIC [31]: 1.4 µM (≈ 0.506 µg/mL)
- MIC [32]: 0.7 µM (≈ 0.253 µg/mL)
- MIC [33]: 0.7 µM (≈ 0.253 µg/mL)
- MIC [34]: 0.7 µM (≈ 0.253 µg/mL)
- MIC [35]: 0.7 µM (≈ 0.253 µg/mL)
- MIC [36]: 0.7 µM (≈ 0.253 µg/mL)
- MIC [37]: 1.4 µM (≈ 0.506 µg/mL)
- MIC [38]: 177 µM (≈ 64 µg/mL)
- MIC [39]: 1.4 µM (≈ 0.506 µg/mL)
- MIC [40]: 0.7 µM (≈ 0.253 µg/mL)
- MIC [41]: 89 µM (≈ 32.2 µg/mL)
- MIC [42]: 3 µM (≈ 1.08 µg/mL)
- MIC [43]: 3 µM (≈ 1.08 µg/mL)
- MIC [44]: 3 µM (≈ 1.08 µg/mL)
- MIC [45]: 3 µM (≈ 1.08 µg/mL)
- MIC [46]: 1.4 µM (≈ 0.506 µg/mL)
